Measurements reported in ChEMBL document CHEMBL4406880, “Design, synthesis, and bioactivity of dihydropyrimidine derivatives as kinesin spindle protein inhibitors” (Bioorg Med Chem, 2019).

Columns and labels:
Assay type in all cases: functional
[1] = test system: PC-3; experiment: Growth inhibition of human PC3 cells assessed as cell viability at 0.1 uM incubated for 48 hrs by sulforhodamine B assay; details: PC-3, 48 h, read-out: Activity
[2] = test system: RPMI-8226; experiment: Growth inhibition of human RPMI8226 cells incubated for 48 hrs by sulforhodamine B assay; details: RPMI-8226, 48 h
How it was run: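 NCI-60 five-dose assay, SRB end-point, same culture conditions. Compound is tested at tenfold dilutions of 0.01, 0.1, 1, 10 and 100 µM for 48 h at 37 °C, with DMSO/PBS vehicle controls. Percentage growth at each concentration is taken against untreated cells and a time-zero plate. GI50 is 50% net growth decrease, TGI is total growth inhibition, and LC50 is 50% loss of initial cells.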

[3] = test system: SK-MEL-5; experiment: Growth inhibition of human SK-MEL-5 cells assessed as cell viability at 0.001 uM incubated for 48 hrs by sulforhodamine B assay relative to control; details: SK-MEL-5, 48 h, read-out: Activity
[4] = test system: SNB-75; experiment: Growth inhibition of human SNB75 cells assessed as cell viability at 1 uM incubated for 48 hrs by sulforhodamine B assay; details: SNB-75, 48 h, read-out: Activity
[5] = test system: NCI-H23; experiment: Growth inhibition of human NCI-H23 cells incubated for 48 hrs by sulforhodamine B assay; details: NCI-H23, 48 h
How it was run: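 NCI-60 five-dose SRB assay in RPMI 1640 with 5% FBS, 37 °C, 5% CO2. Compound given at five tenfold dilutions, 0.01–100 µM, for 48 h. Adherent cells fixed with TCA, suspension cells with 16% final TCA. Bound SRB read at 515 nm and growth calculated against time-zero and untreated controls. GI50 taken from dose–response curves as the concentration giving a 50% decrease in net cell growth.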

[6] = test system: SNB-75; experiment: Cell cycle arrest in human SNB75 cells assessed as accumulation in S phase at 2 uM incubated for 24 hrs by propidium iodide based flow cytometry (reference value: 33.92 %)
How it was run: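 SNB-75 cells were exposed to 2 µM for 24 h at 37 °C, 5% CO2, then washed with PBS and fixed in 70% ethanol on ice for 15 min. They were stained 1 h at room temperature with 50 µg/mL propidium iodide, 0.1 mg/mL RNase A and 0.05% Triton X-100. DNA content was read by flow cytometry to give the % of cells in pre-G1, G0/G1, S and G2/M.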

[7] = test system: MDA-MB-435; experiment: Growth inhibition of human MDA-MB-435 cells assessed as cell viability at 0.001 uM incubated for 48 hrs by sulforhodamine B assay relative to control; details: MDA-MB-435, 48 h, read-out: Activity
[8] = test system: SK-MEL-28; experiment: Growth inhibition of human SK-MEL-28 cells assessed as cell viability at 1 uM incubated for 48 hrs by sulforhodamine B assay; details: SK-MEL-28, 48 h, read-out: Activity
[9] = test system: SNB-75; experiment: Induction of apoptosis in human SNB75 cells assessed as necrosis at 2 uM incubated for 24 hrs by annexin V FITC and propidium iodide based flow cytometry (reference value: 0.44 %)
[10] = test system: CAKI-1; experiment: Growth inhibition of human Caki1 cells assessed as cell viability at 1 uM incubated for 48 hrs by sulforhodamine B assay; details: CAKI-1, 48 h, read-out: Activity
[11] = test system: PC-3; experiment: Growth inhibition of human PC3 cells assessed as cell viability at 100 uM incubated for 48 hrs by sulforhodamine B assay; details: PC-3, 48 h, read-out: Activity
[12] = test system: SW-620; experiment: Growth inhibition of human SW620 cells assessed as cell viability at 0.1 uM incubated for 48 hrs by sulforhodamine B assay; details: SW-620, 48 h, read-out: Activity
[13] = test system: Malme-3M; experiment: Growth inhibition of human MALME-3M cells assessed as cell viability at 100 uM incubated for 48 hrs by sulforhodamine B assay; details: read-out: Activity
[14] = test system: UACC-257; experiment: Growth inhibition of human UACC257 cells assessed as cell viability at 0.001 uM incubated for 48 hrs by sulforhodamine B assay relative to control; details: UACC-257, 48 h, read-out: Activity
[15] = test system: NCI-H226; experiment: Growth inhibition of human NCI-H226 cells assessed as cell viability at 0.1 uM incubated for 48 hrs by sulforhodamine B assay; details: NCI-H226, 48 h, read-out: Activity
[16] = test system: SK-MEL-28; experiment: Growth inhibition of human SK-MEL-28 cells incubated for 48 hrs by sulforhodamine B assay; details: SK-MEL-28, 48 h
How it was run: (§1)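 NCI-60 five-dose SRB assay. Cells were exposed for 48 h to tenfold dilutions of 0.01, 0.1, 1, 10 and 100 µM, in RPMI 1640 with 5% FBS. Plates fixed with TCA at the time of drug addition served as the time-zero reference. GI50 is the concentration giving a 50% reduction in net growth. TGI is total growth inhibition. LC50 is a net 50% loss of the initial cells.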

[17] = test system: SK-OV-3; experiment: Growth inhibition of human SKOV3 cells assessed as cell viability at 0.1 uM incubated for 48 hrs by sulforhodamine B assay; details: SK-OV-3, 48 h, read-out: Activity
[18] = test system: OVCAR-5; experiment: Growth inhibition of human OVCAR5 cells incubated for 48 hrs by sulforhodamine B assay; details: OVCAR-5, 48 h; how it was run: as §1
[19] = test system: SK-MEL-2; experiment: Growth inhibition of human SK-MEL-2 cells incubated for 48 hrs by sulforhodamine B assay; details: SK-MEL-2, 48 h; how it was run: as §1
[20] = test system: A498; experiment: Growth inhibition of human A498 cells incubated for 48 hrs by sulforhodamine B assay; details: A498, 48 h
How it was run: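 NCI-60 five-dose mode: five tenfold dilutions (0.01, 0.1, 1, 10, 100 µM) are applied for 48 h to cells in RPMI 1640 with 5% FBS at 37 °C. Endpoint is TCA fixation with sulforhodamine B read at 515 nm. % growth comes from the 0 h and control absorbances. GI50 is the concentration giving a 50% reduction in net cell growth.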

[21] = read-out: LC50 (the source's name)
[22] = read-out: pLC50 (the source's name) (converted)

## CC1=C(C(=O)OCc2ccccc2)C(c2ccc3c(c2)OCO3)n2c(nc3ccccc32)N1 (racemic)
[1]
  viability at 0.1 µM: 91%
[2]; [21]
  CC50: > 100 µM
[2]; read-out: TGI
  TGI: > 100 µM
[2]; [22]
  CC50: > 100 µM
[2]; read-out: pTGI
  TGI: > 100 µM
[3]
  viability at 0.001 µM: 98%
[4]
  viability at 1 µM: -8%
[5]; read-out: GI50
  GI50: 31.8 µM
[5]; read-out: LC50
  LC50: > 100 µM
[5]; read-out: TGI
  TGI: > 100 µM
[5]; read-out: pGI50 (converted)
  GI50: 31.6 µM
[5]; read-out: pLC50 (converted)
  LC50: > 100 µM
[5]; read-out: pTGI
  TGI: > 100 µM
[6]
  Activity: 27.89%
[7]
  viability at 0.001 µM: 93%
[8]
  viability at 1 µM: 63%
[9]
  Activity: 2.05%
[10]
  viability at 1 µM: 20%
[11]
  viability at 100 µM: 45%
[12]
  viability at 0.1 µM: 89%
[13]
  viability at 100 µM: 20%
[14]
  viability at 0.001 µM: 88%
[15]
  viability at 0.1 µM: 97%
[16]; read-out: GI50
  GI50: > 100 µM
[16]; read-out: LC50
  LC50: > 100 µM
[16]; read-out: TGI
  TGI: > 100 µM
[16]; read-out: pGI50 (converted)
  GI50: > 100 µM
[16]; read-out: pLC50 (converted)
  LC50: > 100 µM
[16]; read-out: pTGI
  TGI: > 100 µM
[17]
  viability at 0.1 µM: 97%
[18]; read-out: GI50
  GI50: > 100 µM
[18]; [21]
  CC50: > 100 µM
[18]; read-out: TGI
  TGI: > 100 µM
[18]; read-out: pGI50 (converted)
  GI50: > 100 µM
[18]; [22]
  CC50: > 100 µM
[18]; read-out: pTGI
  TGI: > 100 µM
[19]; read-out: GI50
  GI50: 1.29 µM
[19]; read-out: LC50
  LC50: > 100 µM
[19]; read-out: TGI
  TGI: > 100 µM
[19]; read-out: pGI50 (converted)
  GI50: 1.29 µM
[19]; read-out: pLC50 (converted)
  LC50: > 100 µM
[19]; read-out: pTGI
  TGI: > 100 µM
[20]; read-out: GI50
  GI50: 0.36 µM
[20]; [21]
  CC50: > 100 µM
[20]; read-out: TGI
  TGI: > 100 µM
[20]; read-out: pGI50 (converted)
  GI50: 0.363 µM
[20]; [22]
  CC50: > 100 µM
[20]; read-out: pTGI
  TGI: > 100 µM
